Converted amounts (≈) assume the structure as drawn. “And” between values parts separate entries of the source, which are not always exact repeats. Identical values can stand only once. “Also recorded” adds a separate entry of the source.
What was measured:
[1] = test system: MDA-MB-231 human breast cancer cells; experiment: growth inhibition assay, MDA-MB-231; format: cell-based
Outline: (§1)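 Simple growth-inhibition assay in two human cancer lines, MDA-MB-231 (breast) and AsPC-1 (pancreatic), run without a particular target in mind. Cells exposed to a range of test compound concentrations, highest 40 μM. GI50 (μM) read.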

[2] = test system: AsPC-1 human tumor cell line (pancreatic cancer); experiment: growth inhibition assay, AsPC-1; format: cell-based; conditions: ASPC1
Outline: as §1

[3] = molecular target: T1, ERβ (Homo sapiens, UniProt Q92731); experiment: estrogen receptor β agonist assay; format: cell-based
T1 sequence (Q92731 whole entry): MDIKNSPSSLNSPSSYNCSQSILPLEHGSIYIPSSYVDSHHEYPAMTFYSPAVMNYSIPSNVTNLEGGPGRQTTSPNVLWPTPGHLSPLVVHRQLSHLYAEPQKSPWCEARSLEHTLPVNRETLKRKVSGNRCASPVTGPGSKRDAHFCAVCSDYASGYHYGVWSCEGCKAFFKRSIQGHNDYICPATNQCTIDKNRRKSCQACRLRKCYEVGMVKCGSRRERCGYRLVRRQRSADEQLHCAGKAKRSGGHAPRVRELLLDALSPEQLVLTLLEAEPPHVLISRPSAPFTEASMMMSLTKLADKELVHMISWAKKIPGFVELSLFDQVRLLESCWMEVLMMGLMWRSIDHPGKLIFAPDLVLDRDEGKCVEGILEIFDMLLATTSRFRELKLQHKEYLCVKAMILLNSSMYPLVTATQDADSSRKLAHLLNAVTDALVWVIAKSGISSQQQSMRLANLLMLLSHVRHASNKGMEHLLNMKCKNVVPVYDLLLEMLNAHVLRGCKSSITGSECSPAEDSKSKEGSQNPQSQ

[4] = molecular target: T2, ERα (Homo sapiens, UniProt P03372); experiment: estrogen receptor α agonist assay; format: cell-based; conditions: estrogen receptor agonism
T2 sequence (P03372 1-595): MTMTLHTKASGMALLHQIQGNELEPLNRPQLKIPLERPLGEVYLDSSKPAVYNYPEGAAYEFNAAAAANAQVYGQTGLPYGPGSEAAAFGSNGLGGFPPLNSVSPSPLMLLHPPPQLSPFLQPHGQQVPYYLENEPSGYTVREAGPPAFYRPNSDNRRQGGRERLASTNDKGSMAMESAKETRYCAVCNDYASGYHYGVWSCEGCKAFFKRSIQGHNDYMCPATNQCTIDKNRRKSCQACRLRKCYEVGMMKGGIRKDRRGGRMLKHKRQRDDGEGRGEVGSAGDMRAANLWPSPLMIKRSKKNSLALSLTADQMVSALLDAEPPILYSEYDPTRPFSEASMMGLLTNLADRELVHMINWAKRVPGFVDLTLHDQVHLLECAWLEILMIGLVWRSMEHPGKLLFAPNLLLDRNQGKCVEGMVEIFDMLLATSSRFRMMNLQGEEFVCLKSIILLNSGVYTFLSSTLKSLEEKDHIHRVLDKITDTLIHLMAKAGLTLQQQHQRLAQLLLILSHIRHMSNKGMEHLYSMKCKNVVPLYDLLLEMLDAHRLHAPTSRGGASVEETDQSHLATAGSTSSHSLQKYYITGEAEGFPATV

[5] = molecular target: T1, ERβ; experiment: estrogen receptor β antagonist assay; format: cell-based; conditions: concentrations up to 10 μM
[6] = molecular target: T2, ERα; experiment: estrogen receptor α antagonist assay; format: cell-based; conditions: concentrations up to 10 μM
[7] = test system: panel of 468 kinases; experiment: KINOMEscan panel of 468 kinases; format: binding; conditions: kinases bound divided by distinct kinases tested
[8] = molecular target: cdc-2-like kinase CLK4 (Homo sapiens, UniProt Q9HAZ1); experiment: Kd determination CLK4; format: binding
Chain of cdc-2-like kinase CLK4 (Q9HAZ1 whole entry): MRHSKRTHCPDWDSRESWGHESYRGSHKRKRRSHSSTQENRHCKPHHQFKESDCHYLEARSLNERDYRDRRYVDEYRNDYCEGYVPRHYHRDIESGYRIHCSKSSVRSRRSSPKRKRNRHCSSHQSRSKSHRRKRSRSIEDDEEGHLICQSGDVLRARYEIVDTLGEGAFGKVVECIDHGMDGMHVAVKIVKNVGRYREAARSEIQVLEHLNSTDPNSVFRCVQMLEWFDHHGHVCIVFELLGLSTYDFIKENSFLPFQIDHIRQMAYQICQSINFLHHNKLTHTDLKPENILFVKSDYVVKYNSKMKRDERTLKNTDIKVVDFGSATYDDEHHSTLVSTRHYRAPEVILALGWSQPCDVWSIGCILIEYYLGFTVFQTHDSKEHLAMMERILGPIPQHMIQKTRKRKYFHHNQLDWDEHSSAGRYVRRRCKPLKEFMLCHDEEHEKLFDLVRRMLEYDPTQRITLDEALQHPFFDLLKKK

[9] = molecular target: CLK1 (Homo sapiens, UniProt P49759); experiment: Kd determination CLK1; format: binding
Chain of CLK1 (P49759 whole entry): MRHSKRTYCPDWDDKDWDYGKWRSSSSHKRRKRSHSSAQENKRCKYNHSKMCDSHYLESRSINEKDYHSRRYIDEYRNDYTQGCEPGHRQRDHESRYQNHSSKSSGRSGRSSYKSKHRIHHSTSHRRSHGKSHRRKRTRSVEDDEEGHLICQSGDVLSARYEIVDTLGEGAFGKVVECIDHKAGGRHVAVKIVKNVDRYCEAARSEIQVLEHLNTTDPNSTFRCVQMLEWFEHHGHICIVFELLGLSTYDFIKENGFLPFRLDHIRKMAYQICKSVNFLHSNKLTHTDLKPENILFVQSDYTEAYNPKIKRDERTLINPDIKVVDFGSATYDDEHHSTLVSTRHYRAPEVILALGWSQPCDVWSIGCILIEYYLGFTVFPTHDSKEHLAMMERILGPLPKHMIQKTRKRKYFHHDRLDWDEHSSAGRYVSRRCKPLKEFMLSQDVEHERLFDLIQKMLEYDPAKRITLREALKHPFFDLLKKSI

[10] = molecular target: CLK2 (Homo sapiens, UniProt P49760); experiment: Kd determination CLK2; format: binding
Chain of CLK2 (P49760 whole entry): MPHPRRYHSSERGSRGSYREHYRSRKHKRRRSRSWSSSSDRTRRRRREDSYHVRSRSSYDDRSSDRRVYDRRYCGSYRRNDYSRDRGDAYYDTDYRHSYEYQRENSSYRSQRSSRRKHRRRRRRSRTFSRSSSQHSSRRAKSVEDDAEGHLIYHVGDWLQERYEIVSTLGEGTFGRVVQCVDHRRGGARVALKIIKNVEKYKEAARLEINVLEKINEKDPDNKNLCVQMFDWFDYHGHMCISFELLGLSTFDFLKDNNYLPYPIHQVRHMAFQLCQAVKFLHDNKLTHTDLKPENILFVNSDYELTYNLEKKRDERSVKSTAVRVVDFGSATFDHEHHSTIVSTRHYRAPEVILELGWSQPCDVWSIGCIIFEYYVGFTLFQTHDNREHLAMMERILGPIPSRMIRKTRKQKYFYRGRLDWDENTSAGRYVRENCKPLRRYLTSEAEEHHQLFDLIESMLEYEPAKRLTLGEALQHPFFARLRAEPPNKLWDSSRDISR

[11] = molecular target: DYRK1A (Homo sapiens, UniProt Q13627); experiment: Kd determination DYRK1A; format: binding
[12] = test system: CLK1,2,4; experiment: established model for inhibition of CLK1,2,4 in cells; format: cell-based
[13] = test system: cells (mitosis); experiment: mitotic arrest in cells; format: cell-based
[14] = test system: 12 human primary cell-based systems; experiment: BioMAP Diversity PLUS panel; conditions: comparison with reference database of >4,000 agents
[15] = molecular target: T1, ERβ; conditions: ref HsiehRW; RajanSS; SharmaSK; GreeneGL Steroids, 2008, 73, 59–68; cited from earlier work

SMILES: C[C@]12CCc3c(ccc4ccc(O)cc34)[C@@H]1C[C@@H](O)C2 [VII, estra-1,3,5(10),6,8-pentaene-2,16α-diol]
- GI50 [1]: ~0.2 µg/mL (≈ 0.745 µM)
- GI50 [2]: ~0.5 µg/mL and 2 µM
- EC50 [3]: 0.021 µM
- shift in selectivity favoring agonism of ERβ over ERα in comparison to 17-β-estradiol ([3]; ERβ vs ERα, relative to 17-β-estradiol): ~4 fold
- agonist potency order ERβ vs ERα [4]: potency for ERβ > ERα
- antagonist activity at ERβ [5]: not showing activity as an antagonist
- antagonist activity at ERα [6]: not showing activity as an antagonist
- S-score(35) [7]: 0.03
- Kd [8]: 0.35 µM
- Kd [9]: 1.4 µM
- Kd [10]: 2 µM
- Kd [11]: 2 µM
- CLK inhibitory activity in cells [12]: no evidence of CLK inhibitory activity in cells
- mitotic arrest [13]: arrests cells in mitosis; also recorded: induces mitotic arrest in cells
- BioMAP phenotypic profile similarity to reference agents [14]: favorable comparison to both 17-β estradiol (a dual ERα and ERβ agonist) as well as 2-methoxyestradiol; also recorded: correlation with several microtubule targeting agents (combretastatin A4, 2-methoxyestradiol and paclitaxel); also recorded: related to the clinically relevant microtubule-targeting agent paclitaxel; also recorded: phenotypically related to paclitaxel

SMILES: C[C@]12CCc3c(ccc4cc(O)ccc34)[C@@H]1CC[C@@H]2O [17-β-dihydroequilenin]
- shift in selectivity for agonism of ER-β [15]: related shift in selectivity for agonism of ER-β
